Measurements from PMC3569657 (EMBO Molecular Medicine, 2012).
Several values for one entry are separate records, joined by “and”; a condition that tells them apart may be missing. Equal values may be shown once. Read-outs that look alike come from different tables or passages of the source. Values belong to the compound of their own block, whether it stands above or below them. Peptide text beside a SMILES is read from it. * marks the point of attachment. Cbz = O=C(OCc1ccccc1)*; CH2F = FC*

Legend:
[1] = tested on: ATG5−/− MEFs; assay: Caspase 3 activity assay, taxol-induced apoptosis; format: cell-based, mouse; details: 80 nM and 24 h, compared to WT MEFs
[2] = tested on: A549 cells; assay: Cell death by LDH release; format: cell-based, human; details: for effect of pre-treatment on FTY720-mediated cell death / growth suppression: A549 cells, FTY720 20 µM, OA 10 nM
Procedure, shortened: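 A549 cells were exposed to 20 µM test compound or vehicle for 24 h, and cell death was read as LDH released into the medium. Variants included pre-treatment with okadaic acid (10 nM), Z-VAD or necrostatin, and PP2A siRNA knockdown against scrambled siRNA (knockdown checked by Western blot). Another variant used HA-tagged PP2A overexpression, confirmed by Western blot, compared with controls.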

[3] = tested on: H157 (K-Ras mutant) human lung cancer cells; assay: Cell death by LDH release; format: cell-based; details: FTY720 20 µM; for effect on FTY720-mediated cell death: LDH release
Procedure, shortened: (§1)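 Cell death was assessed in human lung cancer lines H157 (K-Ras mutant) and H827 (EGFR mutant) after exposure to test compound. Conditions compared with controls: RIPK1 inhibition by necrostatin, PP2A inhibition by okadaic acid, and siRNA knockdown of RIPK1 or PP2Ac.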

[4] = target: WT-I2PP2A/SET-GFP (Homo sapiens, UniProt Q01105); assay: anti-GFP pull-down from A549 cells, protein-bound endogenous lipids by LC/MS/MS; format: binding; details: for binding of WT-I2PP2A/SET to ceramide, fold: compared to the K209D-I2PP2A/SET (so in the source)
[5] = target: purified recombinant human I2PP2A/SET (Homo sapiens, UniProt Q01105); assay: SPR binding of purified human I2PP2A/SET to lipid vesicles
Procedure, shortened: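 SPR at 25°C. Sensor chip coated with vesicles of POPC:POPE:x (75:20:5, x = C18-ceramide or test compound) to about 6200 RU, against a POPC:POPE (80:20) control surface, and stabilised with 50 mM NaOH. Protein (I2PP2A/SET, or p47phox-PX control protein) in 20 mM HEPES pH 7.4, 0.16 M KCl was flowed at 5 µl/min. Triplicate sensorgrams per lipid were fitted individually for ka and kd, giving Kd = kd/ka.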

[6] = target: I2PP2A/SET (Homo sapiens, UniProt Q01105); format: binding; details: unlabeled competitor 10 µM; purified I2PP2A/SET
Procedure, shortened: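 Recombinant human I2PP2A/SET (His-tag vector), 1–2 µg, incubated with biotin alone or biotin-labelled test compound (1, 5 or 10 µM). Competition runs added unlabelled ceramide or the parent or phosphorylated compound, 10 µM each. Bound protein was captured by streptavidin/avidin column pull-down, and eluates were run on SDS–PAGE and immunoblotted with anti-I2PP2A/SET.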

[7] = tested on: MEFs obtained from caspase3/7−/− DKO, Bax/Bak−/− DKO or ATG5−/− KO mice; assay: MTT growth assay in knockout MEFs; format: cell-based, mouse; details: various concentrations
[8] = tested on: RIPK1−/− MEFs; assay: Cell death in RIPK1−/− versus RIPK1+/+ MEFs; format: cell-based, mouse; details: FTY720 15 µM, RIPK1−/− compared to RIPK1+/+ MEFs
[9] = tested on: H827 (EGFR mutant) human lung cancer cells; assay: Cell death by LDH release; format: cell-based; details: FTY720 20 µM
Procedure, shortened: as §1

[10] = FTY720 and P-FTY720 in tumour and serum of A549-xenograft mice by LC/MS/MS; format: in vivo, SCID mice; details: mice treated with oral FTY720 3 mg/kg/day
[11] = tested on: SK2−/− MEFs; assay: MTT growth assay; format: cell-based; details: Mus musculus
[12] = tested on: c-Myc-V5; assay: Ectopically expressed c-Myc-V5 in MEFs by Western blotting; format: cell-based, mouse
Procedure, shortened: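 V5-tagged c-Myc was ectopically expressed in WT, SK-1−/− and SK-2−/− mouse embryonic fibroblasts. Cells were exposed to test compound, and c-Myc was detected by Western blotting with actin as loading control. Relative c-Myc levels were derived from band quantification.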

[13] = FTY720 and P-FTY720 in serum and tumours of LLC-allograft mice by LC/MS/MS; format: in vivo, mouse; details: oral FTY720 10 mg/kg
Procedure, shortened: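 Lewis lung adenocarcinoma allografts were grown in flanks of WT and SK-2−/− mice. Animals received oral test compound at 10 mg/kg. Parent compound and its phosphorylated form were quantified by LC/MS/MS in the tumours.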

[14] = tested on: c-Myc; assay: c-Myc expression in A549 cells by Western blotting; format: cell-based, human; details: compared to controls
Procedure, shortened: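 A549 cells were treated with test compound or its phosphorylated form alongside controls. c-Myc was detected by Western blotting with actin as loading control, and relative c-Myc levels were derived from band quantification.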

[15] = tested on: WT MEFs; assay: MTT growth assay; format: cell-based; details: Mus musculus
[16] = tested on: A549-xenograft-derived tumours; assay: A549-xenograft-derived tumour growth in SCID mice; format: in vivo, Balb/c SCID mice
Procedure, shortened: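 A549 cells, or A549 lines with control shRNA, I2PP2A/SET shRNA or shRNA plus WT-I2PP2A/SET re-expression, grown as flank xenografts in Balb/c SCID mice. Test compound was given by oral gavage at 3 mg/kg/day against vehicle-treated controls: 15 days (n = 12) for parental xenografts, 18 days for the shRNA lines. Tumour volume change was computed relative to untreated sh-control mice at Day 18. Tumours were also examined by electron microscopy for mitochondrial damage and cytoplasmic swelling.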

[17] = tested on: serum LDH; assay: Total LDH released in serum of xenograft-bearing mice; format: in vivo, SCID mice; details: mice bearing A549/sh-control xenografts, 3 mg/kg/day oral
Procedure, shortened: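 Balb/c SCID mice bearing A549/sh-control, sh-I2PP2A/SET or reconstituted WT-I2PP2A/SET xenografts were dosed by daily oral gavage at 3 mg/kg for 18 days, with untreated mice as controls. Total serum LDH was measured by an external analytical lab.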

[18] = tested on: P-PP2A (Y307), c-Myc, hTERT mRNA; assay: PP2A signalling markers in A549-xenograft tumours; format: in vivo, SCID mice; details: 3 mg/kg/day oral
[19] = tested on: SK1−/− MEFs; assay: MTT growth assay; format: cell-based; details: Mus musculus
[20] = tested on: A549 cells; assay: Annexin V/7-AAD flow cytometry; format: cell-based, human; details: compared to controls
[21] = tested on: Lewis lung adenocarcinoma cell (LLC)-derived allografts; assay: Lewis lung adenocarcinoma allograft growth in WT and SK-2−/− mice; format: in vivo, mouse; details: 10 mg/kg/day oral, vs controls
Procedure, shortened: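 Lewis lung adenocarcinoma cells were implanted in flanks of WT (C57BL/6 background) and SK-2−/− mice. Animals were treated with oral test compound at 10 mg/kg or served as controls. Results are given as % change in tumour volume for each genotype against its controls at Day 13.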

[22] = tested on: PP2A; assay: PP2A activity assay on A549 cell extracts; format: cell-based, human; details: 10 µM FTY720, compared to vehicle-treated controls
Procedure, shortened: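 PP2A phosphatase activity was measured in extracts of A549, A549/shI2PP2A and A549/shI2PP2A re-expressing WT-I2PP2A/SET (about 60% reconstitution). Cells were grown with or without 10 µM test compound. In a related set, PP2A siRNA knockdown in A549 cells was compared with scrambled-siRNA controls.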

[23] = target: Y122C-I2PP2A/SET-GFP (Homo sapiens, UniProt Q01105, Y135C); assay: anti-GFP pull-down from A549 cells, protein-bound endogenous lipids by LC/MS/MS; format: binding; details: compared to vector-transfected controls
Sequence of Y122C-I2PP2A/SET-GFP (Q01105 1-277 isoform Q01105-2 Y122C): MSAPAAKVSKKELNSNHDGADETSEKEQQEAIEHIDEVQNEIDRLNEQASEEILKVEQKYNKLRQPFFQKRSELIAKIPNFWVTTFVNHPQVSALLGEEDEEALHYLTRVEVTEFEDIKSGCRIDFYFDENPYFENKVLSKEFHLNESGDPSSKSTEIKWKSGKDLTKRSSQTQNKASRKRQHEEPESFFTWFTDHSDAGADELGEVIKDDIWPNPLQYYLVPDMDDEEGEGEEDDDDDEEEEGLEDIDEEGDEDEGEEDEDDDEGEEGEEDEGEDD

Sequence of WT-I2PP2A/SET-GFP (Q01105 1-277 isoform Q01105-2): as the sequence (Q01105 1-277 isoform Q01105-2 Y122C) above, with C122Y counted along it
Sequence of purified recombinant human I2PP2A/SET (Q01105 1-277 isoform Q01105-2): as the sequence (Q01105 1-277 isoform Q01105-2 Y122C) above, with C122Y counted along it
Sequence of I2PP2A/SET (Q01105 1-277 isoform Q01105-2): as the sequence (Q01105 1-277 isoform Q01105-2 Y122C) above, with C122Y counted along it

Compound: CC(=O)O[C@H]1C(=O)[C@@]2(C)[C@H]([C@H](OC(=O)c3ccccc3)[C@]3(O)C[C@H](OC(=O)[C@H](O)[C@@H](NC(=O)c4ccccc4)c4ccccc4)C(C)=C1C3(C)C)[C@]1(OC(C)=O)CO[C@@H]1C[C@@H]2O [taxol]
- caspase 3 activity (apoptosis) [1]: increased caspase 3 activity

Compound: CC(NC(=O)C(NC(=O)OCc1ccccc1)C(C)C)C(=O)NC(CC(=O)O)C(=O)CF (stereo not drawn) [Z-VAD] (Cbz-Val-Ala-Asp-CH2F; configuration not given here)
- effect of pre-treatment on FTY720-mediated cell death / growth suppression ([2]; LDH release): had no effect

Compound: CN1C(=O)C(Cc2c[nH]c3ccccc23)NC1=S (centres unmarked) [necrostatin]
- effect of pre-treatment on FTY720-mediated cell death / growth suppression ([2]; LDH release): significantly prevented
- effect on FTY720-mediated cell death [3]: prevented FTY720-mediated cell death

Compound: C=C1[C@@H](O)[C@@H]2O[C@]3(CC[C@H](/C=C/[C@@H](C)[C@@H]4CC(C)=C[C@@]5(O[C@H](C[C@@](C)(O)C(=O)O)CC[C@H]5O)O4)O3)CC[C@H]2O[C@@H]1[C@@H](O)C[C@H](C)[C@H]1O[C@@]2(CCCCO2)CC[C@H]1C [okadaic acid]
- effect on FTY720-mediated cell death [3]: prevented FTY720-mediated cell death

Compound: CCCCCCCCCCCCC/C=C/[C@@H](O)[C@@H](N)CO [sphingosine]
- binding of endogenous sphingosine ([4]; LC/MS/MS after pull-down): bind

Compound: CCCCCCCCCCCCC/C=C/[C@@H](O)[C@H](CO)NC(=O)CCCCCCCCCCCCCCCCC [C18-ceramide]
- Kd ([5]; read-out: Protein Kd, liposomes POPC:POPE:x (75:20:5), control POPC:POPE (80:20), 1 µM I2PP2A, 20 mM HEPES pH 7.4, 160 mM KCl): ~11 nM and 11 nM
- competition with B-FTY720-I2PP2A/SET binding [6]: competed significantly

Compound: CCCCCCCCc1ccc(CCC(N)(CO)CO)cc1 [FTY720, 2-amino-2-[2-(4-octylphenyl)ethyl]propane-1,3-diol]
- effect of genetic loss of caspases3/7, Bax/Bak or ATG5 on FTY720-induced cell death [7]: no protective effect
- Kd ([5]; Protein Kd, liposomes POPC:POPE:x (75:20:5), control POPC:POPE (80:20), 1 µM I2PP2A, 20 mM HEPES pH 7.4, 160 mM KCl): ~11 nM and 11 nM
- cell death on genetic loss of RIPK1 [8]: almost completely abrogated cell death
- PP2A-dependent necroptosis [9]: detected
- accumulation in A549-xenograft-derived tumours [10]: 0.2 pmol/nmol Pi
- accumulation in serum [10]: ~100 pmol/mL
- competition with B-FTY720-I2PP2A/SET binding [6]: competed significantly
- cell death ([2]; 20 µM, 24 h, LDH release): significantly induced cell death
- increase of FTY720-mediated cell death on overexpression of PP2A-HA ([2]; compared to controls): ~40%
- IC50 [11]: ~10000 nM
- reduced c-Myc expression ([12]; SK-1−/− MEFs): 70%
- reduced c-Myc expression ([12]; SK-2−/− MEFs): 55%
- reduced c-Myc expression ([12]; WT MEFs): 80%
- accumulation in tumours grown in WT and SK-2−/− mice [13]: comparable
- PP2A-dependent necroptosis [3]: detected
- c-Myc levels [14]: decreased c-Myc levels
- IC50 [15]: ~10000 nM
- tumour suppression in A549/sh-I2PP2A/SET xenografts expressing WT-I2PP2A/SET ([16]; 3 mg/kg/day oral): restored tumour suppressor effects
- tumour suppression in response to I2PP2A/SET knockdown (A549/sh-I2PP2A/SET xenografts) ([16]; 3 mg/kg/day oral): no additional effects
- growth of A549-xenograft-derived tumours ([16]; 3 mg/kg/day oral for 15 days, n = 12, p < 0.05 vs controls): inhibited the growth
- inhibition of growth of A549/control-derived xenografts ([16]; 3 mg/kg/day oral, 18 days, vs vehicle-treated controls): ~80%
- tumours with damaged/swollen mitochondria (TEM) ([16]; oral FTY720, n = 20): ~40%
- serum LDH [17]: increased serum LDH
- c-Myc and hTERT mRNA in tumours ([18]; IHC or Western blotting, Q-PCR): decreased
- inactive P-PP2A (Y307) in tumours ([18]; IHC, without affecting total PP2A): decreased
- IC50 [19]: ~10000 nM
- Annexin V/7-AAD positive cell populations [20]: increased
- inhibition of tumour growth ([21]; SK-2−/− mice): ~47%
- inhibition of tumour growth ([21]; WT mice): ~60%
- PP2A activity [22]: enhanced PP2A activity

Compound: CCCCCCCCc1ccc(CC[C@](N)(CO)COP(=O)(O)O)cc1 [P-FTY720]
- Protein Kd ([5]; liposomes POPC:POPE:x (75:20:5), control POPC:POPE (80:20), 1 µM I2PP2A, 20 mM HEPES pH 7.4, 160 mM KCl): below the detection limit
- accumulation in A549-xenograft-derived tumours [10]: 0.05 pmol/nmol Pi
- accumulation in serum [10]: ~400 pmol/mL
- accumulation in serum on loss of SK-2 ([13]; SK-2−/− mice): almost completely abrogated

More lines, now with the values ahead:

- binding of WT-I2PP2A/SET to ceramide, fold [4]: 2.1 fold
Compound: CCCCCCCCCCCCC/C=C/[C@@H](O)[C@H](CO)NC(=O)CCCCCCCCCCCCCCCCCCCCCCC [C24]

- binding of WT-I2PP2A/SET to ceramide, fold [4]: 1.9 fold
Compound: CCCCCCCCCCCCC/C=C/[C@@H](O)[C@H](CO)NC(=O)CCCCCCCCCCCCCCCCCCC [C20]

- binding of WT-I2PP2A/SET to ceramide, fold [4]: 2.6 fold
Compound: CCCCCCCCCCCCC/C=C/[C@@H](O)[C@H](CO)NC(=O)CCCCCCCCCCCCCCCCCCCCC [C22]

- increased binding of Y122C-I2PP2A/SET to ceramide, fold [23]: ~2.4 fold
- binding of WT-I2PP2A/SET to ceramide, fold [4]: 2.5 fold
Compound: CCCCCCCCCCCCC/C=C/[C@@H](O)[C@H](CO)NC(=O)CCCCCCCCCCCCCCCCCCCCCCCCC [C26]
